Results: ChEMBL document CHEMBL1124250, “9-Benzyl-6-(dimethylamino)-9H-purines with antirhinovirus activity” (J Med Chem, 1988)

What was measured:
rhinovirus A1B [1] = assay: In vitro activity against rhinovirus type 1B was determined by plaque inhibition assay; - = Inactive at 50 ug/disk; assay type: functional, organism-based, Enterovirus
Procedure, shortened: (§1)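 Rhinovirus 1B plaque inhibition run on M-HeLa cell monolayers, with compound applied on disks at 50 µg/disk. Compounds active or slightly active at this level went on to a plaque reduction assay for the 50% inhibitory concentration.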

rhinovirus A1B [2] = assay: In vitro activity against Rhinovirus type 1B by plaque inhibition assay.; assay type: functional, organism-based, Enterovirus; conditions: Rhinovirus A
Enterovirus [3] = assay: Percent inhibition of plaque formation of Rhinovirus serotype 8 was measured at 4 uM of the compound; assay type: functional
Enterovirus [4] = assay: Inhibitory concentration measured against Rhinovirus serotype 12; assay type: functional, organism-based
Enterovirus [5] = assay: Inhibitory concentration measured against Rhinovirus serotype 1A; assay type: functional, organism-based
Enterovirus [6] = assay: Inhibitory concentration measured against Rhinovirus serotype 21; assay type: functional, organism-based
Enterovirus [7] = assay: Inhibitory concentration measured against Rhinovirus serotype 16; assay type: functional, organism-based
Enterovirus [8] = assay: Inhibitory concentration measured against Rhinovirus serotype 19; assay type: functional, organism-based
Enterovirus [9] = assay: Inhibitory concentration measured against Rhinovirus serotype 1B; assay type: functional, organism-based
Enterovirus [10] = assay: Inhibitory concentration measured against Rhinovirus serotype 3; assay type: functional, organism-based
Enterovirus [11] = assay: Inhibitory concentration measured against Rhinovirus serotype 31; assay type: functional, organism-based
Enterovirus [12] = assay: Inhibitory concentration measured against Rhinovirus serotype 4; assay type: functional, organism-based
Enterovirus [13] = assay: Inhibitory concentration measured against Rhinovirus serotype 2; assay type: functional, organism-based
Enterovirus [14] = assay: Percent inhibition of plaque formation of Rhinovirus serotype 18 was measured at 4 uM of the compound; assay type: functional
Enterovirus [15] = assay: Inhibitory concentration measured against Rhinovirus serotype 9; assay type: functional, organism-based
Enterovirus [16] = assay: Inhibitory concentration measured against Rhinovirus serotype 29; assay type: functional, organism-based
Enterovirus [17] = assay: Inhibitory concentration measured against Rhinovirus serotype 30; assay type: functional, organism-based
Enterovirus [18] = assay: Inhibitory concentration measured against Rhinovirus serotype 15; assay type: functional, organism-based
Enterovirus [19] = assay: Inhibitory concentration measured against Rhinovirus serotype 14; assay type: functional, organism-based
Enterovirus [20] = assay: Inhibitory concentration measured against Rhinovirus serotype 13; assay type: functional, organism-based
Enterovirus [21] = assay: Inhibitory concentration measured against Rhinovirus serotype 5; assay type: functional, organism-based
Enterovirus [22] = assay: Percent inhibition of plaque formation of Rhinovirus serotype 13 was measured at 5 uM of the compound; assay type: functional
Enterovirus [23] = assay: Percent inhibition of plaque formation of Rhinovirus serotype 31 was measured at 2.5 uM of the compound; assay type: functional
Enterovirus [24] = assay: Percent inhibition of plaque formation of Rhinovirus serotype 15 was measured at 2.5 uM of the compound; assay type: functional
Enterovirus [25] = assay: Percent inhibition of plaque formation of Rhinovirus serotype 29 was measured at 2.5 uM of the compound; assay type: functional
Enterovirus [26] = assay: Inhibitory concentration measured against Rhinovirus serotype 8; assay type: functional, organism-based
Enterovirus [27] = assay: Percent inhibition of plaque formation of Rhinovirus serotype 18 was measured at 5 uM of the compound; assay type: functional
Enterovirus [28] = assay: Percent inhibition of plaque formation of Rhinovirus serotype 14 was measured at 2.5 uM of the compound; assay type: functional
Enterovirus [29] = assay: Inhibitory concentration measured against Rhinovirus serotype 18; assay type: functional, organism-based
rhinovirus A1B [30] = assay: In vitro activity against rhinovirus type 1B was determined by plaque inhibition assay; Inactive at 50 ug/disk, T=Toxic; assay type: functional, organism-based, Enterovirus; procedure, shortened: as §1

Compound: CN(C)c1ncnc2c1ncn2Cc1ccc(OCc2ccccc2)cc1
- IC50 (rhinovirus A1B [1]): Not Active

Compound: COc1ccc(Cn2cnc3c(N(C)C)ncnc32)cc1
- IC50 (rhinovirus A1B [2]): 38 µM

Compound: CN(C)c1ncnc2c1ncn2Cc1ccc(N)cc1
- IC50 (rhinovirus A1B [1]): Not Active

Compound: CN(C)c1ncnc2c1ncn2Cc1cccc(I)c1
- IC50 (rhinovirus A1B [2]): 6.7 µM

Compound: CN(C)c1ncnc2c1ncn2Cc1cccc([N+](=O)[O-])c1
- IC50 (rhinovirus A1B [1]): Not Active

Compound: CN(C)c1ncnc2c1ncn2Cc1ccc(F)cc1
- IC50 (rhinovirus A1B [1]): Not Active

Compound: CN(C)c1ncnc2c1ncn2Cc1cccc(Cl)c1
- IC50 (rhinovirus A1B [2]): 30.5 µM

Compound: CN(C)c1nc(Cl)nc2c1ncn2Cc1ccc(C(C)(C)C)cc1
- IC50 (rhinovirus A1B [2]): 0.44 µM

Compound: COc1ccc(Cn2cnc3c(N(C)C)nc(Cl)nc32)cc1
- IC50 (rhinovirus A1B [2]): 0.7 µM

Compound: CCc1ccc(Cn2cnc3c(N(C)C)nc(Cl)nc32)cc1
- Inhibition (Enterovirus [3]): 30%
- IC50 (Enterovirus [4]): 7 µM
- IC50 (Enterovirus [5]): 0.5 µM
- IC50 (Enterovirus [6]): 8 µM
- IC50 (Enterovirus [7]): 0.2 µM
- IC50 (Enterovirus [8]): 4.6 µM
- IC50 (Enterovirus [9]): 0.08 µM
- IC50 (Enterovirus [10]): 4 µM
- IC50 (rhinovirus A1B [2]): 0.08 µM
- IC50 (Enterovirus [11]): 3.5 µM
- IC50 (Enterovirus [12]): 4 µM
- IC50 (Enterovirus [13]): 2.8 µM
- Inhibition (Enterovirus [14]): 42%
- IC50 (Enterovirus [15]): 0.4 µM
- IC50 (Enterovirus [16]): 0.3 µM
- IC50 (Enterovirus [17]): 4 µM
- IC50 (Enterovirus [18]): 3.9 µM
- IC50 (Enterovirus [19]): 3.3 µM
- IC50 (Enterovirus [20]): 4.9 µM
- IC50 (Enterovirus [21]): 5.6 µM

Compound: COc1cccc(Cn2cnc3c(N(C)C)nc(Cl)nc32)c1
- IC50 (rhinovirus A1B [2]): 2 µM

Compound: CN(C)c1nc(Cl)nc2c1ncn2Cc1ccccc1
- IC50 (rhinovirus A1B [2]): 0.82 µM

Compound: CN(C)c1nc(Cl)nc2c1ncn2Cc1ccc2ccccc2c1
- IC50 (rhinovirus A1B [2]): 1.1 µM

Compound: CN(C)c1ncnc2c1ncn2Cc1cccc(NC(=O)C(N)Cc2ccccc2)c1 (configuration not stated)
- IC50 (rhinovirus A1B [2]): 17 µM

Compound: CN(C)c1nc(Cl)nc2c1ncn2Cc1ccc(Cl)cc1
- Inhibition (Enterovirus [22]): 12%
- IC50 (Enterovirus [4]): 5.4 µM
- IC50 (Enterovirus [5]): 3 µM
- IC50 (Enterovirus [6]): > 5 µM
- IC50 (Enterovirus [8]): > 5 µM
- IC50 (Enterovirus [9]): 0.12 µM
- IC50 (Enterovirus [10]): 3.1 µM
- IC50 (rhinovirus A1B [2]): 0.12 µM
- Inhibition (Enterovirus [23]): 42%
- Inhibition (Enterovirus [24]): 40%
- IC50 (Enterovirus [12]): > 2.5 µM
- IC50 (Enterovirus [13]): 2.5 µM
- Inhibition (Enterovirus [25]): 31%
- IC50 (Enterovirus [15]): 2.1 µM
- IC50 (Enterovirus [17]): > 2.5 µM
- IC50 (Enterovirus [26]): 4.5 µM
- IC50 (Enterovirus [21]): 5.2 µM
- Inhibition (Enterovirus [27]): 35%
- Inhibition (Enterovirus [28]): 32%

Compound: CN(C)c1nc(Cl)nc2c1ncn2Cc1cccc(N)c1
- IC50 (rhinovirus A1B [2]): 13 µM

Compound: Cc1ccc(Cn2cnc3c(N(C)C)ncnc32)cc1
- IC50 (rhinovirus A1B [2]): 8.6 µM

Compound: Cc1ccc(Cn2cnc3c(N(C)C)nc(Cl)nc32)cc1
- IC50 (Enterovirus [4]): 5.4 µM
- IC50 (Enterovirus [29]): 4 µM
- IC50 (Enterovirus [5]): 0.12 µM
- IC50 (Enterovirus [6]): 5.6 µM
- IC50 (Enterovirus [7]): 1 µM
- IC50 (Enterovirus [8]): 14 µM
- IC50 (Enterovirus [9]): 0.08 µM
- IC50 (Enterovirus [10]): 7.2 µM
- IC50 (rhinovirus A1B [2]): 0.08 µM
- IC50 (Enterovirus [11]): 1.6 µM
- IC50 (Enterovirus [12]): 4.6 µM
- IC50 (Enterovirus [13]): 11 µM
- IC50 (Enterovirus [15]): 2 µM
- IC50 (Enterovirus [16]): > 5 µM
- IC50 (Enterovirus [18]): 3.5 µM
- IC50 (Enterovirus [26]): 13 µM
- IC50 (Enterovirus [19]): 7 µM
- IC50 (Enterovirus [20]): 2.3 µM
- IC50 (Enterovirus [21]): 6.2 µM

Compound: CN(C)c1ncnc2c1ncn2Cc1ccc(Cl)c(Cl)c1
- IC50 (rhinovirus A1B [2]): 2.5 µM

Compound: CN(C)c1nc(Cl)nc2c1ncn2Cc1ccc(N)cc1
- IC50 (rhinovirus A1B [2]): 0.3 µM

Compound: Cc1cccc(Cn2cnc3c(N(C)C)nc(Cl)nc32)c1
- IC50 (rhinovirus A1B [2]): 0.6 µM

Compound: CN(C)c1nc(Cl)nc2c1ncn2Cc1ccc(Cl)c(Cl)c1
- IC50 (rhinovirus A1B [2]): 0.32 µM

Compound: CN(C)c1nc(Cl)nc2c1ncn2Cc1ccc([N+](=O)[O-])cc1
- IC50 (rhinovirus A1B [2]): 0.51 µM

Compound: CN(C)c1ncnc2c1ncn2Cc1cccc(OCc2ccccc2)c1
- IC50 (rhinovirus A1B [2]): 13 µM

Compound: CN(C)c1nc(Cl)nc2c1ncn2Cc1cccc(OCc2ccccc2)c1
- IC50 (rhinovirus A1B [30]): Toxic

Compound: CN(C)c1ncnc2c1ncn2Cc1cc(Cl)cc(Cl)c1
- IC50 (rhinovirus A1B [2]): 4.6 µM

Compound: CC(C)c1ccc(Cn2cnc3c(N(C)C)nc(Cl)nc32)cc1
- IC50 (Enterovirus [4]): 3.4 µM
- IC50 (Enterovirus [29]): 4.3 µM
- IC50 (Enterovirus [5]): < 1 µM
- IC50 (Enterovirus [7]): 0.2 µM
- IC50 (Enterovirus [8]): 7 µM
- IC50 (Enterovirus [9]): 0.07 µM
- IC50 (Enterovirus [10]): 7 µM
- IC50 (rhinovirus A1B [2]): 0.07 µM
- IC50 (Enterovirus [11]): 4 µM
- IC50 (Enterovirus [12]): 6.1 µM
- IC50 (Enterovirus [13]): 1.2 µM
- IC50 (Enterovirus [15]): < 1 µM
- IC50 (Enterovirus [16]): 0.5 µM
- IC50 (Enterovirus [17]): 8 µM
- IC50 (Enterovirus [18]): 4.5 µM
- IC50 (Enterovirus [26]): 6 µM
- IC50 (Enterovirus [19]): 5.9 µM
- IC50 (Enterovirus [20]): 5.8 µM
- IC50 (Enterovirus [21]): 8 µM

Compound: CN(C)c1nc(Cl)nc2c1ncn2Cc1cccc(I)c1
- IC50 (rhinovirus A1B [2]): 0.36 µM

Compound: CN(C)c1nc(Cl)nc2c1ncn2Cc1cccc(Cl)c1
- IC50 (rhinovirus A1B [2]): 0.59 µM

Compound: CN(C)c1ncnc2c1ncn2Cc1ccccc1
- IC50 (rhinovirus A1B [2]): 33 µM

Compound: CN(C)c1ncnc2c1ncn2Cc1cccc(F)c1
- IC50 (rhinovirus A1B [2]): 23 µM

Compound: CN(C)c1ncnc2c1ncn2Cc1cccc(O)c1
- IC50 (rhinovirus A1B [1]): Not Active

Compound: CN(C)c1ncnc2c1ncn2Cc1cccc(N)c1
- IC50 (rhinovirus A1B [2]): 50 µM

Compound: Cc1cccc(Cn2cnc3c(N(C)C)ncnc32)c1
- IC50 (rhinovirus A1B [2]): 32 µM

Compound: CN(C)c1ncnc2c1ncn2Cc1ccc(Cl)cc1
- IC50 (rhinovirus A1B [2]): > 25 µM

Compound: CN(C)c1ncnc2c1ncn2Cc1ccc(C#N)cc1
- IC50 (rhinovirus A1B [1]): Not Active

Compound: CC(=O)Nc1ccc(Cn2cnc3c(N(C)C)ncnc32)cc1
- IC50 (rhinovirus A1B [1]): Not Active

Compound: CN(C)c1ncnc2c1ncn2Cc1ccc([N+](=O)[O-])cc1
- IC50 (rhinovirus A1B [1]): Not Active

Compound: CN(C)c1ncnc2c1ncn2Cc1cccc(C(F)(F)F)c1
- IC50 (rhinovirus A1B [2]): 19.6 µM

Compound: CN(C)c1ncnc2c1ncn2Cc1cccc(C#N)c1
- IC50 (rhinovirus A1B [1]): Not Active

Compound: CN(C)c1ncnc2c1ncn2Cc1cccc(Br)c1
- IC50 (rhinovirus A1B [2]): 14.4 µM

Compound: CN(C)c1ncnc2c1ncn2Cc1ccc(O)cc1
- IC50 (rhinovirus A1B [2]): 34 µM

Compound: COc1cccc(Cn2cnc3c(N(C)C)ncnc32)c1
- IC50 (rhinovirus A1B [2]): 50 µM

Compound: CC(C)S(=O)(=O)n1c(N)nc2ccc(/C(=N/O)c3ccccc3)cc21 [ENVIROXIME]
- IC50 (rhinovirus A1B [2]): 0.04 µM
